The target of one test is rat α-glucosidase. As to the kind of experiment: α-glucosidase inhibition method. In kind it is biochemical. An outline of the steps: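 Enzyme was the supernatant of rat intestinal acetone powder in saline, sonicated at 4 °C and spun at 1008 ×g (4 °C, 30 min). Test compound (20–300 µg/mL) and enzyme pre-incubated 5 min at 37 °C in 50 mM phosphate pH 6.8. 3 mM PNPG added, then 30 min at 37 °C and A405 read.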

Test [1] can be described thus: ABTS radical scavenging assay. An outline of the steps: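 ABTS radical cation formed by mixing 7 mM ABTS with 2.4 mM ammonium persulfate (1:1) and leaving 18–24 h in the dark at room temperature. Test compound (20–300 µg/mL) added to the ABTS solution and absorbance read at 734 nm. % inhibition = (OD control − OD sample)/OD control × 100, and IC50 taken from this. Ascorbic acid (10–150 µg/mL) served as positive control.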

A short description of test [2]: DPPH free radical scavenging assay. Put shortly: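 Test compound (20–300 µg/mL) mixed with an equal volume of DPPH solution, shaken vigorously, then kept 30 min in the dark at room temperature. Absorbance read at 517 nm. % scavenging = (OD control − OD sample)/OD control × 100, and IC50 derived from this. Ascorbic acid (10–150 µg/mL) served as positive control.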
For orientation: Loss of DPPH colour is used to gauge radical scavenging.

Test [3] deals with T1, porcine pancreatic α-amylase (Sus scrofa, UniProt P00690).
T1 sequence (P00690 16-511): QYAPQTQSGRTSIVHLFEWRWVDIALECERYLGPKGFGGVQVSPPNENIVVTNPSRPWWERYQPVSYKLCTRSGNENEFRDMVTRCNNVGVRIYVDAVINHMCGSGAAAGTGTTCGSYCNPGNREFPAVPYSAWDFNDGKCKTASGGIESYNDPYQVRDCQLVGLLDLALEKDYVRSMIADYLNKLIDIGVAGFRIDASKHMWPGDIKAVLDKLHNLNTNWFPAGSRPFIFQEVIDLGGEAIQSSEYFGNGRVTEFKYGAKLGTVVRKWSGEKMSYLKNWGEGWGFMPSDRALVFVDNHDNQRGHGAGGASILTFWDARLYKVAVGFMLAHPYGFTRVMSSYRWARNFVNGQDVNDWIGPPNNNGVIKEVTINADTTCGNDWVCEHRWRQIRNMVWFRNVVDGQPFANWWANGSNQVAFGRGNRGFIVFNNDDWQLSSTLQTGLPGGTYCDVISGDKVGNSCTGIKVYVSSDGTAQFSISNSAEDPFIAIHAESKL
As to the kind of experiment: biochemical. The following applies: α-Amylase inhibition method IC50 value.

Values joined by “and” are separate entries in the source; they are usually repeats but may differ in a detail not shown here. Identical values can stand only once.

For `CCN(O)N=Nc1ccc(S(=O)(=O)Nc2onc(C)c2C)cc1` [SF-2, 3ـhydroxyـ3ـethylـ1ـ(4ـ(Nـ(3,4ـdimethylisoxazolـ5ـyl)sulfamoyl)phenyl)triazene], the “α-Glucosidase inhibition method IC50 value” at rat α-glucosidase was determined as 248.64 µg/mL. For the same compound, the “ABTS Assay IC50 value” in test [1] is 229.83 µg/mL. In addition, the “DPPH Assay IC50 value” in test [2] came to 614.17 µg/mL. Also, half-maximal inhibition in test [3] (IC50) was put at 625 µM.
As to `C[C@H]1O[C@H](O[C@H]2[C@H](O)[C@@H](O)[C@@H](O[C@H]3[C@H](O)[C@@H](O)C(O)O[C@@H]3CO)O[C@@H]2CO)[C@H](O)[C@@H](O)[C@@H]1N[C@H]1C=C(CO)[C@@H](O)[C@H](O)[C@H]1O` (some centres unmarked) [acarbose, reference compound], on rat α-glucosidase, the “α-Glucosidase inhibition method IC50 value” is 12.21 (acarbose) μg/mL.
As for `Cc1ccc(N(O)N=Nc2ccc(S(=O)(=O)Nc3cc(C)on3)cc2)cc1` [SM-6, 3ـhydroxyـ3ـ(4ـmethylphenyl)ـ1ـ(4ـ(Nـ(5ـmethylisoxazolـ3ـyl)sulfamoyl)phenyl)triazene], on rat α-glucosidase, the “α-Glucosidase inhibition method IC50 value” came out at 262.74 µg/mL. Moreover, the “ABTS Assay IC50 value” in test [1] came out at 250.26 µg/mL. In addition, the “DPPH Assay IC50 value” in test [2] turned out to be 550.32 µg/mL. 425 µM corresponded to half-maximal inhibition in test [3] (IC50).
`Cc1ccc(N(O)N=Nc2ccc(S(=O)(=O)Nc3onc(C)c3C)cc2)cc1` [SF-6, 3ـhydroxyـ3ـ(4ـmethylphenyl)ـ1ـ(4ـ(Nـ(3,4ـdimethylisoxazolـ5ـyl)sulfamoyl)phenyl)triazene]: the “α-Glucosidase inhibition method IC50 value” at rat α-glucosidase was found to be 329 µg/mL. Moreover, in test [1], the “ABTS Assay IC50 value” was 70 µg/mL and 70.62 µg/mL. The “DPPH Assay IC50 value” in test [2] amounted to 587.28 µg/mL. Also, the IC50 – broadly, the concentration that gives 50% inhibition – in test [3] was 612 µM.
Take `O=C1O[C@H]([C@@H](O)CO)C(O)=C1O` [ascorbic acid, reference compound]: the “ABTS Assay IC50 value” in test [1] is 69.13 (ascorbic acid) μg/mL. In test [2], the “DPPH Assay IC50 value” is given as 29.12 (ascorbic acid) μg/mL.
With `CCCN(O)N=Nc1ccc(S(=O)(=O)Nc2nccs2)cc1` [ST-3, 3ـhydroxyـ3ـpropylـ1ـ(4ـ(Nـ(thiazolـ2ـyl)sulfamoyl)phenyl)triazene], the “α-Glucosidase inhibition method IC50 value” on rat α-glucosidase turned out to be 252 µg/mL. Also, in test [1], the “ABTS Assay IC50 value” came out at 160.145 µg/mL. The “DPPH Assay IC50 value” in test [2] was 662 µg/mL and 662.79 µg/mL. This compound gave an IC50 in test [3] of 586 µM.
In the case of `Cc1cccc(N(O)N=Nc2ccc(S(=O)(=O)Nc3nccs3)cc2)c1` [ST-5, 3ـhydroxyـ3ـ(3ـmethylphenyl)ـ1ـ(4ـ(Nـ(thiazolـ2ـyl)sulfamoyl)phenyl)triazene], the “α-Glucosidase inhibition method IC50 value” at rat α-glucosidase came out at 341 µg/mL. For the same compound, the “ABTS Assay IC50 value” in test [1] came to 92.075 µg/mL. Moreover, the “DPPH Assay IC50 value” in test [2] was 472.08 µg/mL. Besides, it took 558 µM to reach half-maximal inhibition in test [3] (IC50).
On to `CCN(O)N=Nc1ccc(S(=O)(=O)Nc2nccs2)cc1` [ST-2, 3ـhydroxyـ3ـethylـ1ـ(4ـ(Nـ(thiazolـ2ـyl)sulfamoyl)phenyl)triazene], for which the “α-Glucosidase inhibition method IC50 value” at rat α-glucosidase came out at 219 µg/mL. Also, in test [1], the “ABTS Assay IC50 value” was 232.39 µg/mL and 232.393 µg/mL. The “DPPH Assay IC50 value” in test [2] was 532.35 µg/mL. The compound further gave an IC50 in test [3] of 707 µM.
As for `Cc1noc(NS(=O)(=O)c2ccc(N=NN(C)O)cc2)c1C` [SF-1, 3ـhydroxyـ3ـmethylـ1ـ(4ـ(Nـ(3,4ـdimethylisoxazolـ5ـyl)sulfamoyl)phenyl)triazene], at rat α-glucosidase, the “α-Glucosidase inhibition method IC50 value” stood at 270 µg/mL. In test [2], the “DPPH Assay IC50 value” was 556.65 µg/mL. In test [3], the IC50 is 531 µM.
`Cc1cc(NS(=O)(=O)c2ccc(N=NN(O)c3ccccc3)cc2)no1` [SM-4, 3ـhydroxyـ3ـphenylـ1ـ(4ـ(Nـ(5ـmethylisoxazolـ3ـyl)sulfamoyl)phenyl)triazene]: the “α-Glucosidase inhibition method IC50 value” on rat α-glucosidase turned out to be 249 µg/mL. Also, the “ABTS Assay IC50 value” in test [1] was determined as 104.13 µg/mL. In addition, the “DPPH Assay IC50 value” in test [2] amounted to 583.31 µg/mL. In test [3], it took 469 µM to reach half-maximal inhibition (IC50).
Consider `Cc1cccc(N(O)N=Nc2ccc(S(=O)(=O)Nc3onc(C)c3C)cc2)c1` [SF-5, 3ـhydroxyـ3ـ(3ـmethylphenyl)ـ1ـ(4ـ(Nـ(3,4ـdimethylisoxazolـ5ـyl)sulfamoyl)phenyl)triazene], for which, at rat α-glucosidase, the “α-Glucosidase inhibition method IC50 value” is 292 µg/mL. Besides, the “ABTS Assay IC50 value” in test [1] worked out at 164.34 µg/mL. Moreover, in test [2], the “DPPH Assay IC50 value” was 423 µg/mL and 423.91 µg/mL. Moreover, the IC50 in test [3] was 546 µM and 548 µM.
For the compound `Cc1noc(NS(=O)(=O)c2ccc(N=NN(O)c3ccccc3)cc2)c1C` [SF-4, 3ـhydroxyـ3ـphenylـ1ـ(4ـ(Nـ(3,4ـdimethylisoxazolـ5ـyl)sulfamoyl)phenyl)triazene], the “α-Glucosidase inhibition method IC50 value” on rat α-glucosidase stood at 233 µg/mL. Further, the “DPPH Assay IC50 value” in test [2] amounted to 578.76 µg/mL. Moreover, in test [3], the IC50 was 452 µM.
For the compound `Cc1cc(NS(=O)(=O)c2ccc(N=NN(C)O)cc2)no1` [SM-1, 3ـhydroxyـ3ـmethylـ1ـ(4ـ(Nـ(5ـmethylisoxazolـ3ـyl)sulfamoyl)phenyl)triazene], the “ABTS Assay IC50 value” in test [1] was determined as 252.96 µg/mL. The “DPPH Assay IC50 value” in test [2] is 426 µg/mL and 426.75 µg/mL. The midpoint of inhibition in test [3], the IC50, lay at 698 µM.
Consider `Cc1cccc(N(O)N=Nc2ccc(S(=O)(=O)Nc3cc(C)on3)cc2)c1` [SM-5, 3ـhydroxyـ3ـ(3ـmethylphenyl)ـ1ـ(4ـ(Nـ(5ـmethylisoxazolـ3ـyl)sulfamoyl)phenyl)triazene], for which, at rat α-glucosidase, the “α-Glucosidase inhibition method IC50 value” stood at 314.43 µg/mL. The “ABTS Assay IC50 value” in test [1] stood at 81.50 µg/mL. Further, in test [2], the “DPPH Assay IC50 value” was 660 µg/mL and 660.39 µg/mL. The compound further had an IC50 in test [3] of 519 µM.
As to `CCN(O)N=Nc1ccc(S(=O)(=O)Nc2cc(C)on2)cc1` [SM-2, 3ـhydroxyـ3ـethylـ1ـ(4ـ(Nـ(5ـmethylisoxazolـ3ـyl)sulfamoyl)phenyl)triazene], at rat α-glucosidase, the “α-Glucosidase inhibition method IC50 value” worked out at 201.99 µg/mL. Further, the “ABTS Assay IC50 value” in test [1] was determined as 401.72 µg/mL. In addition, in test [3], inhibition was half-maximal at 376 µM (IC50).
On to `O=S(=O)(Nc1nccs1)c1ccc(N=NN(O)c2ccccc2)cc1` [ST-4, 3ـhydroxyـ3ـphenylـ1ـ(4ـ(Nـ(thiazolـ2ـyl)sulfamoyl)phenyl)triazene], for which, on rat α-glucosidase, the “α-Glucosidase inhibition method IC50 value” came to 280.03 µg/mL. Moreover, the “DPPH Assay IC50 value” in test [2] is 565.88 µg/mL. The same compound had an IC50 in test [3] of 550 µM.
For the compound `CCCN(O)N=Nc1ccc(S(=O)(=O)Nc2onc(C)c2C)cc1` [SF-3, 3ـhydroxyـ3ـpropylـ1ـ(4ـ(Nـ(3,4ـdimethylisoxazolـ5ـyl)sulfamoyl)phenyl)triazene], at rat α-glucosidase, the “α-Glucosidase inhibition method IC50 value” is 235.55 µg/mL. Besides, the “ABTS Assay IC50 value” in test [1] stood at 218.94 µg/mL. Besides, the “DPPH Assay IC50 value” in test [2] came to 490.82 µg/mL. Also, in test [3], the IC50 is 419 µM.
For `CCCN(O)N=Nc1ccc(S(=O)(=O)Nc2cc(C)on2)cc1` [SM-3, 3ـhydroxyـ3ـpropylـ1ـ(4ـ(Nـ(5ـmethylisoxazolـ3ـyl)sulfamoyl)phenyl)triazene] the same measures were 222.91 µg/mL, 282.32 µg/mL, 624 µg/mL and 624 µM.
Turning to `CN(O)N=Nc1ccc(S(=O)(=O)Nc2nccs2)cc1` [ST-1, 3ـhydroxyـ3ـmethylـ1ـ(4ـ(Nـ(thiazolـ2ـyl)sulfamoyl)phenyl)triazene], on rat α-glucosidase, the “α-Glucosidase inhibition method IC50 value” amounted to 238 µg/mL. In addition, in test [2], the “DPPH Assay IC50 value” is 488 µg/mL and 488.06 µg/mL. Further, the IC50 in test [3] is 559 µM.

These data come from PMC7472862 (Heliyon, 2020).
